Converted amounts (≈) assume the structure as drawn. The source made the active and inactive calls. No cut-off for these calls is given here.
Key:
[1] = test system: Staphylococcus aureus; assay: Antibacterial activity against Staphylococcus aureus ATCC 29213 assessed as reduction in microbial growth by two fold microdilution method; assay type: functional
[2] = test system: Enterococcus faecalis; assay: Antibacterial activity against Enterococcus faecalis assessed as reduction in microbial growth by two fold microdilution method; assay type: functional
[3] = test system: Staphylococcus aureus; assay: Antibacterial activity against Staphylococcus aureus ATCC 25923 assessed as reduction in microbial growth by two fold microdilution method; assay type: functional
[4] = test system: Escherichia coli; assay: Antibacterial activity against Escherichia coli assessed as reduction in microbial growth by two fold microdilution method; assay type: functional
[5] = test system: Escherichia coli; assay: Antibacterial activity against Escherichia coli ATCC 25922 assessed as reduction in microbial growth by two fold microdilution method; assay type: functional
[6] = test system: Staphylococcus aureus; assay: Antibacterial activity against methicillin-resistant Staphylococcus aureus assessed as reduction in microbial growth by two fold microdilution method; assay type: functional
Procedure, shortened: (§1)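 MIC determined by the standard two-fold broth micro-dilution assay, with norfloxacin and ciprofloxacin as reference agents.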

[7] = test system: Klebsiella pneumoniae; assay: Antibacterial activity against Klebsiella pneumonia assessed as reduction in microbial growth by two fold microdilution method; assay type: functional
[8] = test system: Pseudomonas aeruginosa; assay: Antibacterial activity against Pseudomonas aeruginosa ATCC 27853 assessed as reduction in microbial growth by two fold microdilution method; assay type: functional
[9] = test system: Staphylococcus aureus; assay: Antibacterial activity against Staphylococcus aureus assessed as reduction in microbial growth by two fold microdilution method; assay type: functional; procedure, shortened: as §1
[10] = test system: Acinetobacter baumannii; assay: Antibacterial activity against Acinetobacter baumannii assessed as reduction in microbial growth by two fold microdilution method; assay type: functional
[11] = test system: Pseudomonas aeruginosa; assay: Antibacterial activity against Pseudomonas aeruginosa assessed as reduction in microbial growth by two fold microdilution method; assay type: functional
[12] = test system: Staphylococcus aureus; assay: Potency index, ratio of norfloxacin MIC to test compound MIC for antibacterial activity against methicillin-resistant Staphylococcus aureus assessed as reduction in microbial growth by two fold microdilution method; assay type: functional
[13] = test system: Staphylococcus aureus; assay: Potency index, ratio of norfloxacin MIC to test compound MIC for antibacterial activity against Staphylococcus aureus ATCC 29213 assessed as reduction in microbial growth by two fold microdilution method; assay type: functional
[14] = test system: Staphylococcus aureus; assay: Antibacterial activity against methicillin-resistant Staphylococcus aureus assessed as reduction in bacterial growth at 50 to 300 ug/ml measured after 14 passages; assay type: functional, organism-based; details: dose 50-300 µg/ml
[15] = test system: Klebsiella pneumoniae; assay: Antibacterial activity against Klebsiella pneumonia in presence of (E)-1-cyclopropyl-6-fluoro-7-(4-(2-((2-methoxy-2-oxoethoxy)imino)-2-(thiazol-2-yl)ethyl)piperazin-1-yl)-4-oxo-1,4-dihydroquinoline-3-carboxylic acid (reference value: 2 ug/ml)
[16] = test system: Staphylococcus aureus; assay: microbe, parasite or virus in culture
[17] = test system: Staphylococcus aureus; assay: microbe, parasite or virus in culture; details: ATCC 25923

Row | SMILES | MIC [1] [µg/mL] | MIC [2] [µg/mL] | MIC [3] [µg/mL] | MIC [4] [µg/mL] | MIC [5] [µg/mL] | MIC [6] [µg/mL] | MIC [7] [µg/mL] | MIC [8] [µg/mL] | MIC [9] [µg/mL] | MIC [10] [µg/mL] | MIC [11] [µg/mL] | Ratio [12] | Ratio [13] | Activity [14] | MIC [15] [µg/mL] | MIC [16] [µg/mL] | MIC [17] [µg/mL]
1 | CCO/N=C(\CN1CCN(c2cc3c(cc2F)c(=O)c(C(=O)O)cn3C2CC2)CC1)c1nccs1 | 4 | 0.25 | 0.5 | 2 | 32 | 0.25 | 0.25 | 0.25 | 0.25 | 1 | 0.25 | – | – | – | – | – | –
2 | CCn1cc(C(=O)O)c(=O)c2cc(F)c(N3CCN(C/C(=N\OC(C)(C)C)c4nccs4)CC3)cc21 | 16 | 0.25 | 1 | 1 | 1 | 0.25 | 1 | 1 | 0.25 | 16 | 2 | 64 | – | – | – | – | –
3 | CCn1cc(C(=O)O)c(=O)c2cc(F)c(N3CCN(CC(=O)c4nccs4)CC3)cc21 | 1 | 2 | 2 | 32 | 64 | 4 | 32 | 2 | 4 | 16 | 4 | 4 | 16 | – | – | – | –
4 | CC(C)(C)O/N=C(\CN1CCN(c2c(F)cc3c(=O)c(C(=O)O)cn(C4CC4)c3c2Cl)CC1)c1nccs1 | 0.25 | 0.25 | 0.5 | 4 | 0.25 | 0.25 | 256 | 0.25 | 0.25 | 0.25 | 0.25 | – | – | inactive | – | – | –
5 | O=C(O)c1cn(C2CC2)c2cc(N3CCNCC3)c(F)cc2c1=O [CIPROFLOXACIN] | 0.5 | 2 | 2 | – | – | 8 | 2 | 1 | 2 | – | – | – | – | – | 0.125 | 2 (≈ 6.04 µM) | 1 (≈ 3.02 µM)
6 | C=CCO/N=C(\CN1CCN(c2c(F)cc3c(=O)c(C(=O)O)cn(C4CC4)c3c2Cl)CC1)c1nccs1 | 0.5 | 0.25 | 0.25 | 0.25 | 0.5 | 0.25 | 256 | 0.25 | 0.25 | 0.25 | 0.25 | – | – | – | – | – | –
7 | CCO/N=C(\CN1CCN(c2c(F)cc3c(=O)c(C(=O)O)cn(C4CC4)c3c2Cl)CC1)c1nccs1 | 0.25 | 0.25 | 0.5 | 0.25 | 256 | 0.25 | 256 | 0.25 | 0.25 | 0.25 | 0.25 | – | – | inactive | – | – | –
8 | CCn1cc(C(=O)O)c(=O)c2cc(F)c(N3CCN(C/C(=N\OCc4ccccc4)c4nccs4)CC3)cc21 | 256 | 0.25 | 0.25 | 0.5 | 64 | 0.25 | 128 | 1 | 4 | 1 | 0.5 | 64 | – | – | – | – | –
9 | O=C(O)c1cn(C2CC2)c2cc(N3CCN(C/C(=N\OCc4ccccc4)c4nccs4)CC3)c(F)cc2c1=O | 0.5 | 2 | 1 | 0.25 | 256 | 0.25 | 256 | 1 | 0.25 | 8 | 0.25 | – | – | – | – | – | –
10 | CCn1cc(C(=O)O)c(=O)c2cc(F)c(N3CCN(C/C(=N\OC)c4nccs4)CC3)cc21 | 0.25 | 4 | 0.5 | 0.25 | 256 | 0.25 | 256 | 8 | 2 | 0.25 | 0.25 | 64 | – | inactive | – | – | –
11 | CC(C)(C)O/N=C(\CN1CCN(c2cc3c(cc2F)c(=O)c(C(=O)O)cn3C2CC2)CC1)c1nccs1 | 4 | 2 | 1 | 128 | 1 | 4 | 64 | 0.25 | 4 | 4 | 0.25 | – | – | – | – | – | –
12 | C=CCO/N=C(\CN1CCN(c2cc3c(cc2F)c(=O)c(C(=O)O)cn3C2CC2)CC1)c1nccs1 | 32 | 0.25 | 0.25 | 1 | 0.5 | 0.25 | 0.25 | 0.25 | 0.25 | 0.25 | 0.25 | – | – | – | – | – | –
13 | O=C(O)c1cn(C2CC2)c2c(Cl)c(N3CCN(C/C(=N\OCc4ccccc4)c4nccs4)CC3)c(F)cc2c1=O | 2 | 0.25 | 1 | 0.25 | 0.25 | 0.25 | 0.25 | 0.25 | 2 | 0.25 | 1 | – | – | – | – | – | –
14 | CO/N=C(\CN1CCN(c2c(F)cc3c(=O)c(C(=O)O)cn(C4CC4)c3c2Cl)CC1)c1nccs1 | 0.25 | 0.25 | 0.5 | 0.25 | 0.25 | 0.25 | 0.25 | 0.25 | 0.25 | 0.25 | 1 | – | – | inactive | – | – | –
15 | O=C(CN1CCN(c2cc3c(cc2F)c(=O)c(C(=O)O)cn3C2CC2)CC1)c1nccs1 | 2 | 8 | 4 | 4 | 4 | 16 | 16 | 1 | 1 | 2 | 1 | – | – | – | – | – | –
16 | COC(=O)CO/N=C(\CN1CCN(c2c(F)cc3c(=O)c(C(=O)O)cn(C4CC4)c3c2Cl)CC1)c1nccs1 | 0.25 | 0.25 | 0.25 | 4 | 0.5 | 0.25 | 256 | 0.25 | 0.25 | 4 | 0.25 | – | – | – | – | – | –
17 | CCO/N=C(\CN1CCN(c2cc3c(cc2F)c(=O)c(C(=O)O)cn3CC)CC1)c1nccs1 | 4 | 16 | 0.5 | 0.25 | 256 | 0.25 | 256 | 8 | 8 | 2 | 0.25 | 64 | – | – | – | – | –
18 | C=CCO/N=C(\CN1CCN(c2cc3c(cc2F)c(=O)c(C(=O)O)cn3CC)CC1)c1nccs1 | 2 | 1 | 0.5 | 0.25 | 0.5 | 0.25 | 256 | 4 | 0.25 | 0.25 | 0.25 | 64 | – | inactive | – | – | –
19 | CCn1cc(C(=O)O)c(=O)c2cc(F)c(N3CCNCC3)cc21 [NORFLOXACIN] | 2 | 4 | 2 | 16 | 16 | 16 | 4 | 8 | 4 | 2 | 2 | – | – | – | – | – | –
20 | CO/N=C(\CN1CCN(c2cc3c(cc2F)c(=O)c(C(=O)O)cn3C2CC2)CC1)c1nccs1 | 0.25 | 0.25 | 0.25 | 0.25 | 256 | 0.25 | 256 | 2 | 0.25 | 1 | 0.25 | – | – | inactive | – | – | –
21 | CCn1cc(C(=O)O)c(=O)c2cc(F)c(N3CCN(C/C(=N\OCC(=O)OC)c4nccs4)CC3)cc21 | 2 | 0.25 | 0.25 | 32 | 0.25 | 0.25 | 256 | 0.25 | 4 | 1 | 0.25 | 64 | – | – | – | – | –
